This passage reports IC50 results from ChEMBL document CHEMBL1255509, “Structure-activity relationship of boronic acid derivatives of tyropeptin: proteasome inhibitors” (Bioorg Med Chem Lett, 2010).

Assay [1] is described as follows: Inhibition of chymotrypsin like activity of partially purified human proteasome. It counts as subcellular. The method, boiled down: (§1)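 Purified 20S proteasome isolated from human erythrocytes served as the enzyme source. Inhibition is reported as IC50.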
Assay [2] in a line: Inhibition of trypsin like activity of partially purified human proteasome. It counts as subcellular. In outline: as §1
A short description of assay [3]: Cytotoxicity against human RPMI8226 cells. It counts as cell-based. To be noted: RPMI-8226.
The nature of assay [4]: Inhibition of caspase like activity of partially purified human proteasome. It counts as subcellular. The method, boiled down:
as §1

Structures are written as SMILES.

In the case of `COc1ccc(C[C@H](NC(=O)[C@@H](NC(=O)[C@H](Cc2ccc(OC)cc2)NC(=O)c2cccc(Br)n2)C(C)C)B(O)O)cc1`, the IC50 was determined as 92 nM in assay [1], 14000 nM in assay [2], 44 nM in assay [3] and 27000 nM in assay [4].
Taken in the same sequence, the figures for `COc1ccc(C[C@H](NC(=O)[C@@H](NC(=O)[C@H](Cc2ccc(OC)cc2)NC(=O)c2cccnc2)C(C)C)B(O)O)cc1` were 500 nM, over 40000 nM, 870 nM and over 40000 nM.
For the compound `COc1ccc(C[C@H](NC(=O)[C@@H](NC(=O)[C@H](Cc2ccc(OC)cc2)NC(=O)c2cccc(C)n2)C(C)C)B(O)O)cc1`, the IC50 in assay [1] came to 88 nM; in assay [2], 17000 nM; in assay [3] it was 14 nM; in assay [4] it was 30000 nM.
Consider `COc1ccc(C[C@H](NC(=O)[C@@H](NC(=O)[C@H](Cc2ccc(OC)cc2)NC(=O)c2cc([N+](=O)[O-])ccn2)C(C)C)B(O)O)cc1`, for which the IC50 was 190 nM in assay [1], 19000 nM in assay [2], 48 nM in assay [3] and 34000 nM in assay [4].
Take `COc1ccc(C[C@H](NC(=O)[C@@H](NC(=O)[C@H](Cc2ccc(OC)cc2)NC(=O)c2ccc(F)cn2)C(C)C)B(O)O)cc1`: the IC50 in assay [1] is 81 nM; in assay [2], 14000 nM; in assay [3], 19 nM; in assay [4], 30000 nM.
As for `CC(C)C[C@H](NC(=O)[C@H](Cc1ccccc1)NC(=O)c1cnccn1)B(O)O` [BORTEZOMIB], the IC50 in assay [1] is 39 nM; in assay [2] it was over 40000 nM; in assay [3], 8.8 nM; in assay [4], 750 nM.
For `COc1ccc(C[C@H](NC(=O)[C@@H](NC(=O)[C@H](Cc2ccc(OC)cc2)NC(=O)c2cccc(O)n2)C(C)C)B(O)O)cc1`, the IC50 is 240 nM in assay [1], 21000 nM in assay [2], 340 nM in assay [3] and 26000 nM in assay [4].
On to `COc1ccc(C[C@H](NC(=O)[C@@H](NC(=O)[C@H](Cc2ccc(OC)cc2)NC(=O)c2cc(C(F)(F)F)ccn2)C(C)C)B(O)O)cc1`, for which the IC50 in assay [1] was 150 nM; in assay [2] it was 20000 nM; in assay [3], 53 nM; in assay [4], 25000 nM.

In general, IC50 refers to the midpoint of a concentration-inhibition curve.
